Consider 10 molecules from ChEMBL document CHEMBL4818990, “Insight into the binding mode of HIF-2 agonists through molecular dynamic simulations and biological validation” (Eur J Med Chem, 2021).

The structures appear in SMILES notation. Calls of active or inactive are those of the source. The calls are words filed in the database; no cut-off is given here.

Data set [1] relates to 786-0. Kind of data set: (§1) Agonist activity at HIF-2 in human 786-0-HRE-Luc cells assessed as increase in […] intensity measured after 24 hrs by luciferase reporter gene assay. It counts as cell-based. As to conditions: filed as agonist. The gist of the method:
(§2)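 786-O cells stably transduced with lentiviral HRE-driven firefly luciferase (single clone), grown in RPMI-1640 + 10% FBS. Seeded, allowed to attach, then given compound in DMSO (2 and 20 μM, or a concentration series) for 24 h. Luminescence read with a firefly luciferase reagent; triplicate cultures, mean ± s.d.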

The species named for the next data set is Homo sapiens. Kind of data set: Agonist activity at HIF-2 (unknown origin) expressed in bacterial expression system assessed as change in melting temperature at 10 uM measured by thermal shift assay. As to conditions: filed as agonist. The gist of the method: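 HIF-2–ARNT protein complex (1.5M as printed) with 10 μM compound from DMSO stock, final DMSO 0.1%, in 20 mM Tris pH 8.0, 400 mM NaCl. Read on qPCR instrument with thermal-shift dye. Tm from derivative curve; ΔTm = compound Tm minus blank Tm. Four parallel replicates per compound.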

Data set [2] can be described thus: as §1. The format is cell-based. The conditions noted are these: 786-0, 24 h. The gist of the method: as §2
The test system of data set [3] is 786-0. Kind of data set: Cytotoxicity against human 786-0-HRE-Luc cells assessed as inhibition of cell proliferation at 20 uM measured after 24 hrs by CCK8 assay. It counts as cell-based. The conditions noted are these: 786-0, 24 h.
The test system of data set [4] is 786-0. Description: Agonist activity at HIF-2 in human 786-0-HRE-Luc cells assessed as increase in […] intensity at 20 uM measured after 24 hrs by luciferase reporter gene assay relative to control. It counts as cell-based. The conditions noted are these: filed as agonist. The gist of the method: as §2
Data set [5] relates to 786-0. Kind of data set: Agonist activity at HIF-2 in human 786-0-HRE-Luc cells assessed as increase in […] intensity at 2.2 uM measured after 24 hrs by luciferase reporter gene assay relative to control. The format is cell-based. As to conditions: filed as agonist. Summed up: as §2
In data set [6] the test system is 786-0. Kind of data set: Agonist activity at HIF-2 in human 786-0-HRE-Luc cells at 2 uM measured after 24 hrs by luciferase reporter gene assay. The format is cell-based. As to conditions: filed as agonist. The gist of the method: as §2
The test system of data set [7] is 786-0. Kind of data set: Cytotoxicity against human 786-0-HRE-Luc cells assessed as inhibition of cell proliferation at 1 uM measured after 24 hrs by CCK8 assay. As to conditions: 786-0, 24 h. It counts as cell-based.
The subject of data set [8] is 786-0. Description: Agonist activity at HIF-2 in human 786-0-HRE-Luc cells assessed as increase in […] intensity at 6.6 to 20 uM measured after 24 hrs by luciferase reporter gene assay. The format is cell-based. As to conditions: dose 6.6-20 µM. Summed up: as §2

For the molecule `O=S1(=O)N=C(Nc2cc(Cl)cc(Cl)c2)c2ccccc21`, in the data set on 786-0 [1], the Activity result is “Dose-Dependent Effect”. Moreover, the thermal shift (ΔTm) in the data set filed under Homo sapiens is 2.08 °C.

Regarding `O=C1N=C(Nc2cc(C(F)(F)F)cc(C(F)(F)F)c2)c2ccccc21`, the shift in melting temperature (ΔTm) in the data set filed under Homo sapiens was 0.03 °C.

Consider `CN(C1=NS(=O)(=O)c2ccccc21)c1cc(C(F)(F)F)cc(C(F)(F)F)c1`, for which the thermal shift (ΔTm) in the data set filed under Homo sapiens was found to be 0.27 °C.

For the molecule `O=S1(=O)N=C(Nc2cc(Br)cc(Br)c2)c2ccccc21`, the figures for the Activity result with 786-0 [1] and in the data set with 786-0 [3] were “Dose-Dependent Effect” and “Non-Toxic”, respectively. The concentration giving a half-maximal response (EC50) in data set [2] was 1680 nM. Moreover, the fold change (FC) in the data set with 786-0 [4] amounted to 1.63. In addition, the ΔTm in the data set listed under Homo sapiens stood at 2.52 °C.

In the case of `O=S1(=O)N=C(Nc2cc(C(F)(F)F)cc(C(F)(F)F)c2)c2ccccc21`, the concentration giving a half-maximal response (EC50) in data set [2] worked out at 440 nM. For the same molecule, the fold change (FC) in the data set with 786-0 [5] came out at 1.41. The outcome with 786-0 [6] was Active. In addition, the Activity entry with 786-0 [7] is on record as “Toxic”. Further, the result in the data set on 786-0 [8] was inactive. For the same molecule, the ΔTm in the data set filed under Homo sapiens amounted to 2.23 °C.

In the case of `O=S1(=O)N=C(Nc2cc(F)cc(F)c2)c2ccccc21`, in the data set with 786-0 [1], the Activity result is “Dose-Dependent Effect”. In addition, in the data set listed under Homo sapiens, the ΔTm amounted to 2.05 °C.

As for `Cc1cc(C)cc(NC2=NS(=O)(=O)c3ccccc32)c1`, in the data set with 786-0 [1], the Activity entry was “Dose-Dependent Effect”. Further, in the data set listed under Homo sapiens, the thermal shift (ΔTm) is 1.93 °C.

Turning to `O=S1(=O)N=C(Oc2cc(C(F)(F)F)cc(C(F)(F)F)c2)c2ccccc21`, in the data set filed under Homo sapiens, the thermal shift (ΔTm) turned out to be 0.06 °C.

For the molecule `COc1cc(NC2=NS(=O)(=O)c3ccccc32)cc(OC)c1`, in the data set on 786-0 [1], the Activity result is “Dose-Dependent Effect”. In addition, in the data set filed under Homo sapiens, the ΔTm turned out to be 1.89 °C.

Consider `O=S1(=O)N=C(Nc2ccccc2)c2ccccc21`, for which, in the data set with 786-0 [1], the Activity result was “Dose-Dependent Effect”. Besides, in the data set filed under Homo sapiens, the ΔTm worked out at 2 °C.
